Data set [1] deals with Mus musculus. In words: Antiangiogenic activity in Matrigel plug angiogenic BALB/c mouse assessed as reduction in blood vessel formation at 10 to 20 mg/kg, sc measured after 10 days by Matrigel plug assay. It counts as functional, organism-based. The method, boiled down: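 Balb/c mice, 5 weeks old, were injected subcutaneously with 750 µL of a 2:1 mix of growth factor-reduced Matrigel and compound (10 or 20 mg/kg) or vehicle. Plugs were harvested after 10 days and the subcutaneous vessels photographed.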

Data set [2] deals with T47D. As to the kind of experiment: Inhibition of colony formation in human T47D cells at 20 to 40 nM incubated for 5 days by crystal violet staining based light microscopy. In kind it is functional, cell-based. The method, boiled down: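 MDA-MB-231, T-47D, SiHa and HeLa cells seeded at 4×10^3/well and cultured with varying concentrations of drug or vehicle for 5 days. Fixed in 20% methanol, stained with 0.5% crystal violet, photographed under light microscopy. DMEM (T-47D) with 10% FBS, 37°C, 5% CO2.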

Data set [3] concerns T47D. As to the kind of experiment: Antiproliferative activity against human T47D cells assessed as reduction in cell viability at 20 to 40 nM incubated for 48 hrs by EdU staining based laser scanning confocal microscopy. In kind it is functional. The method, boiled down:
(§1)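 Cells, 5×10^4, were seeded in 24-well plates and treated for 48 h. They were then labeled using an EdU Apollo 488 imaging kit with Hoechst 33342 nuclear stain and imaged by laser scanning confocal microscopy. Percent EdU-positive cells = EdU-positive/Hoechst-stained × 100%.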

Data set [4] relates to SiHa. In words: Antiproliferative activity against human SiHa cells assessed as reduction in cell viability at 40 to 80 nM incubated for 48 hrs by EdU staining based laser scanning confocal microscopy. In kind it is functional. The method, boiled down:
as §1

Data set [5] relates to SiHa. As to the kind of experiment: Induction of cell cycle arrest in human SiHa cells assessed as accumulation in G2/M phase at 40 to 80 nM incubated for 36 hrs by propidium iodide staining based flow cytometry. It counts as functional. The method, boiled down: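 Cells were treated with graded concentrations for 36 h, then fixed overnight in 70% ice-cold ethanol at 4°C and resuspended in PBS. Staining used 50 µg/ml PI plus 5 µg/ml RNase at 37°C for 30 min. DNA content was analysed by FACS to give G0/G1, S and G2/M fractions.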

A short description of data set [6]: AUC (0 to t) in Sprague-Dawley rat at 10 mg/kg, po by HPLC-MS analysis. In kind it is ADME, organism-based. As to conditions: in vivo. The method, boiled down: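 Rats fitted with jugular vein catheters for serial blood sampling. Compound dissolved in saline with 5% (v/v) DMSO and given as a single 10 mg/kg dose iv or po after an overnight fast, n = 5 per group. Plasma isolated at once and measured by HPLC with tandem MS detection. Parameters derived by noncompartmental fitting.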

In data set [7] the test system is Mast/stem cell growth factor receptor Kit (Homo sapiens), P10721 [V560G]. In words: Inhibition of recombinant human cKIT V560G mutant (544 to end residues) at 1 uM using GGMEDIYFEFMGG as substrate incubated for 40 mins in presence of [gamma-33P]-ATP by scintillation counting method relative to control. The method, boiled down: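 Tested at a single 1 uM in an outsourced commercial kinase-profiling panel, read as percent inhibition. Each value is the mean of two independent experiments.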

Data set [8] deals with Death-associated protein kinase 2 (Homo sapiens) (UniProt Q9UIK4). In words: Inhibition of recombinant full length human DAPK2 at 1 uM using calmodulin as substrate incubated for 40 mins in presence of [gamma-33P]-ATP by scintillation counting method relative to control. The method, boiled down: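 Kinase panel profiling at 1 μM performed by Eurofins KinaseProfiler; percent inhibition reported as mean of two independent experiments.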

The target of data set [9] is Serine/threonine-protein kinase/endoribonuclease IRE1 (Homo sapiens) (UniProt O75460). As to the kind of experiment: Inhibition of recombinant human IRE1 (465 to end residues) at 1 uM using myelin basic protein as substrate incubated for 40 mins in presence of [gamma-33P]-ATP by scintillation counting method relative to control.
Data set [10] has as its target Leucine-rich repeat serine/threonine-protein kinase 2 (Homo sapiens) (UniProt Q5S007). As to the kind of experiment: Inhibition of recombinant human LRRK2 (970 to end residues) at 1 uM using RLGRDKYKTLRQIRQ as substrate incubated for 40 mins in presence of [gamma-33P]-ATP by scintillation counting method relative to control.
Data set [11] concerns the target DNA-dependent protein kinase catalytic subunit (Homo sapiens) (UniProt P78527). As to the kind of experiment: Inhibition of recombinant human full length DNA-PK at 1 uM using GST-cMyc-p53 as substrate incubated for 40 mins in presence of [gamma-33P]-ATP by scintillation counting method relative to control.
The target in data set [12] is Protein kinase C alpha type (Homo sapiens) (UniProt P17252). In words: Inhibition of recombinant human full length PKCalpha at 1 uM using histone H1 as substrate incubated for 40 mins in presence of [gamma-33P]-ATP by scintillation counting method relative to control.
In data set [13] the target is Ribosomal protein S6 kinase alpha-3 (Homo sapiens) (UniProt P51812). As to the kind of experiment: Inhibition of recombinant human RSK2 (2 to end residues) at 1 uM using KKKNRTLSVA as substrate incubated for 40 mins in presence of [gamma-33P]-ATP by scintillation counting method relative to control.
Data set [14] deals with Testis-specific serine/threonine-protein kinase 4 (Homo sapiens) (UniProt Q6SA08). As to the kind of experiment: Inhibition of recombinant human full length TSSK4 at 1 uM using KKLNRTLSFAEPG as substrate incubated for 40 mins in presence of [gamma-33P]-ATP by scintillation counting method relative to control. The method, boiled down:
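Single-point inhibition at 1 uM measured in a commercial kinase profiling panel (KinaseProfiler); each value is the mean of two independent experiments.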

Data set [15] concerns the target Serine/threonine-protein kinase WNK3 (Homo sapiens) (UniProt Q9BYP7). As to the kind of experiment: Inhibition of recombinant human WNK3 (1 to 434 residues) at 1 uM using myelin basic protein as substrate incubated for 40 mins in presence of [gamma-33P]-ATP by scintillation counting method relative to control.
For data set [16], the target named is Mitogen-activated protein kinase kinase kinase 20 (Homo sapiens) (UniProt Q9NYL2). In words: Inhibition of recombinant human full length ZAK at 1 uM using MBP as substrate incubated for 40 mins in presence of [gamma-33P]-ATP by scintillation counting method relative to control.
The test system of data set [17] is MDA-MB-231. As to the kind of experiment: Induction of apoptosis in human MDA-MB-231 cells assessed as decrease in Bcl2 expression at 20 to 40 nM incubated for 48 hrs by Western blot analysis. In kind it is functional, cell-based. The method, boiled down: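 Cells were treated for 48 h, washed three times with PBS, and lysed in RIPA buffer. Immunoblots used anti-Rb, anti-phospho-Rb, anti-Ki67 and anti-Bcl-2 (each 1:1000), with β-actin as loading control.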
A general note: In western blotting, separated proteins are transferred to a membrane and probed.

Data set [18] is described as follows: Toxicity in NOD/SCID BALB/c mouse xenografted with human SiHa cells assessed as body weight at 40 mg/kg, po administered for 21 days. The conditions noted are these: in vivo, 504 h. It counts as organism-based. The method, boiled down:
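Female NOD/SCID Balb/c mice, 6–8 weeks, implanted subcutaneously in right flank with 2×10^6 SiHa cells in 100 µL medium. At 100 mm³ tumors, randomized (5 mice/group) to daily oral gavage. Body weight monitored every 3 days; study ended day 21.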

Data set [19] concerns MDA-MB-231. As to the kind of experiment: Inhibition of colony formation in human MDA-MB-231 cells at 40 nM incubated for 5 days by crystal violet staining based light microscopy. It counts as functional, cell-based. The method, boiled down: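 4 × 10^3 cells per well were cultured with graded concentrations for 5 days. Cells were then fixed with 20% methanol, stained with 0.5% crystal violet and photographed by light microscopy.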

We go through two compounds from ChEMBL document CHEMBL4406821, “Novel dual inhibitors targeting CDK4 and VEGFR2 synergistically suppressed cancer progression and angiogenesis” (Eur J Med Chem, 2019).

The source made the active and inactive calls. No cut-off for these calls is given here.

Serine/threonine-protein kinase WNK3 (Homo sapiens), sequence (Q9BYP7 whole entry, the tested form may be a part): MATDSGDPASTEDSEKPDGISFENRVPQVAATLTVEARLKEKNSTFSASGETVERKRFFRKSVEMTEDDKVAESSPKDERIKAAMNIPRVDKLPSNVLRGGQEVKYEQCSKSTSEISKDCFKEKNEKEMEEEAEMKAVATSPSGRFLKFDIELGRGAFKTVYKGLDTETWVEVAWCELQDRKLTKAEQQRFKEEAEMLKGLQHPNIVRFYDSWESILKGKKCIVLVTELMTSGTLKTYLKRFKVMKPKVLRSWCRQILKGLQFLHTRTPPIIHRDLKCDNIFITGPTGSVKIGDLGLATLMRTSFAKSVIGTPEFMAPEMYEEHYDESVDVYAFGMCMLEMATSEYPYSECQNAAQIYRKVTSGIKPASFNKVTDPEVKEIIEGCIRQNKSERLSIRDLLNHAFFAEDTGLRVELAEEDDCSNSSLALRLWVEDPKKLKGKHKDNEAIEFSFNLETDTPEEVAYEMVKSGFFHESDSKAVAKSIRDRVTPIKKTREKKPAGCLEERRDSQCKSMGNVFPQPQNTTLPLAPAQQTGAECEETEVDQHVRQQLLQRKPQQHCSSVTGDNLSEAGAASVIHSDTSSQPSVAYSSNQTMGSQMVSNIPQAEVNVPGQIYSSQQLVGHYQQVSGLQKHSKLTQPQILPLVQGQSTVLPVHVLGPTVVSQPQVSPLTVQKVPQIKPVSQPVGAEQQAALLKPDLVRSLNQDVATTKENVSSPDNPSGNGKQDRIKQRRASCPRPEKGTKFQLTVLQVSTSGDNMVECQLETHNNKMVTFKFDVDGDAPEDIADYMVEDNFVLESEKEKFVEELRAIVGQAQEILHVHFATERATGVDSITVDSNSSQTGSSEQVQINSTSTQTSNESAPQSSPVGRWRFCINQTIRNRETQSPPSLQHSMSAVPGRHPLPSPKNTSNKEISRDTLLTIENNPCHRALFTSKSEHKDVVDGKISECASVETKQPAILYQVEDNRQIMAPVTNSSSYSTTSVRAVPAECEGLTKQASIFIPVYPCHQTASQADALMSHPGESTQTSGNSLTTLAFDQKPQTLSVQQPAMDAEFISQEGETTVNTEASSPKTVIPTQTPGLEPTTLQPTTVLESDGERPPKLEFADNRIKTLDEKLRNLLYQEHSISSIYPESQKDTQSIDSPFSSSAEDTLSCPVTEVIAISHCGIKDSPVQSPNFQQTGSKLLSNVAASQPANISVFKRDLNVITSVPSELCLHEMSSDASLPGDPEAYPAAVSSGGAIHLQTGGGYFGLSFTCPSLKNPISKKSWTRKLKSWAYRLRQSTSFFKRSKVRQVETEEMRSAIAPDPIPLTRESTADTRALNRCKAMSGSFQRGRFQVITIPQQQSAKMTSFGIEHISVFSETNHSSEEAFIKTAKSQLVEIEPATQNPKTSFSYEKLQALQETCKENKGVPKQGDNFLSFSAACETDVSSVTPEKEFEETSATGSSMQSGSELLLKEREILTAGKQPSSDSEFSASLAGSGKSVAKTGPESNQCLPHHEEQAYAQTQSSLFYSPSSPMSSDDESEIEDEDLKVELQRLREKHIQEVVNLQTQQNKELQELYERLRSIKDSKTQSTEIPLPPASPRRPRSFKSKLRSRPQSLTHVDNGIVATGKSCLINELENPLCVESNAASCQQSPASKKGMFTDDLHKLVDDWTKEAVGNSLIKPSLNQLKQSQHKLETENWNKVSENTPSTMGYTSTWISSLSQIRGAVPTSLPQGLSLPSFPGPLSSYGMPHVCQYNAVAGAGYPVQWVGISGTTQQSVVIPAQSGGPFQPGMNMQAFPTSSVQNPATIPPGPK
Mast/stem cell growth factor receptor Kit (Homo sapiens), P10721 [V560G], sequence (P10721 whole entry V560G): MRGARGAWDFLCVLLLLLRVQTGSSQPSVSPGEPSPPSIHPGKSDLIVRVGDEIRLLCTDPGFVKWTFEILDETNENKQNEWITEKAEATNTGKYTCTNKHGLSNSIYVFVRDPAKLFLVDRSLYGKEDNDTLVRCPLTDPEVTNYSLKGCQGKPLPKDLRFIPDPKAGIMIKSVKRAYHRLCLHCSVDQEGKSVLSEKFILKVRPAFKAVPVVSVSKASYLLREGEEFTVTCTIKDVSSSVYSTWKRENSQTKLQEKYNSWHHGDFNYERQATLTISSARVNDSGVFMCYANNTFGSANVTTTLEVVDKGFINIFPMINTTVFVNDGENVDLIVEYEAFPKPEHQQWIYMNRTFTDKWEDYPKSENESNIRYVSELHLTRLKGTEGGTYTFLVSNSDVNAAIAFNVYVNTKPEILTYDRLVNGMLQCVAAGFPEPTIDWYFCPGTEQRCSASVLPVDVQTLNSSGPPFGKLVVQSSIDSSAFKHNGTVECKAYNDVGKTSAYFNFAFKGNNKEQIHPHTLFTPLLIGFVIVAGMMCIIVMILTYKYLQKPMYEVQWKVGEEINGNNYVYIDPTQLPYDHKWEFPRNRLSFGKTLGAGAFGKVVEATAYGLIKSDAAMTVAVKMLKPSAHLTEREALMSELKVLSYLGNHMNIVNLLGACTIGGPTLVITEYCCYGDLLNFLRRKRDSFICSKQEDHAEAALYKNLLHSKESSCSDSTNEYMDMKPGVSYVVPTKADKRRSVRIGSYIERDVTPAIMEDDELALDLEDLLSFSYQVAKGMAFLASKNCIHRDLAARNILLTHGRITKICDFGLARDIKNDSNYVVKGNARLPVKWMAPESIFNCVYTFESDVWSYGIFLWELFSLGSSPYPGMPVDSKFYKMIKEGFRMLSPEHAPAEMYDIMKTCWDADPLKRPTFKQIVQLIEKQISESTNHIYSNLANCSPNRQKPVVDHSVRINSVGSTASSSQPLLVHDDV
Ribosomal protein S6 kinase alpha-3 (Homo sapiens), sequence (P51812 whole entry): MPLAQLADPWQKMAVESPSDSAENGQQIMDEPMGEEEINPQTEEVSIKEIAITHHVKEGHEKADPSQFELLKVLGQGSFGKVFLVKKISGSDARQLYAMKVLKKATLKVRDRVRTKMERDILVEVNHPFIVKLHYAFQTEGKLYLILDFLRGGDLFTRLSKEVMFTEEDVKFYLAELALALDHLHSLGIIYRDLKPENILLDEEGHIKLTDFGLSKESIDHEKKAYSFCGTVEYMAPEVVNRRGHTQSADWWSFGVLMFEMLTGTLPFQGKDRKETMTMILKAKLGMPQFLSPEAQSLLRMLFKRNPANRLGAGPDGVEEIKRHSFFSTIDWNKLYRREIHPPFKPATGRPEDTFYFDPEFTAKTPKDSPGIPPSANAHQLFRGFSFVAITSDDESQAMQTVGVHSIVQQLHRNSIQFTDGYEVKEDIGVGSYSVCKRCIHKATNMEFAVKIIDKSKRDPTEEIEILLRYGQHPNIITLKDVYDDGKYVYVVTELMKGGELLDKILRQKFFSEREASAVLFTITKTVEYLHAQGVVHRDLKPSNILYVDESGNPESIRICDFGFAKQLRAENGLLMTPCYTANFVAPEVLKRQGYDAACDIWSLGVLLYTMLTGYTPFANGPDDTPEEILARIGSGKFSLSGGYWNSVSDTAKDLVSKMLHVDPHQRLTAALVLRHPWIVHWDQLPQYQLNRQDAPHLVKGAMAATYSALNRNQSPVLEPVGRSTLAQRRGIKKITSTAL
Mitogen-activated protein kinase kinase kinase 20 (Homo sapiens), sequence (Q9NYL2 2-800 limits assumed): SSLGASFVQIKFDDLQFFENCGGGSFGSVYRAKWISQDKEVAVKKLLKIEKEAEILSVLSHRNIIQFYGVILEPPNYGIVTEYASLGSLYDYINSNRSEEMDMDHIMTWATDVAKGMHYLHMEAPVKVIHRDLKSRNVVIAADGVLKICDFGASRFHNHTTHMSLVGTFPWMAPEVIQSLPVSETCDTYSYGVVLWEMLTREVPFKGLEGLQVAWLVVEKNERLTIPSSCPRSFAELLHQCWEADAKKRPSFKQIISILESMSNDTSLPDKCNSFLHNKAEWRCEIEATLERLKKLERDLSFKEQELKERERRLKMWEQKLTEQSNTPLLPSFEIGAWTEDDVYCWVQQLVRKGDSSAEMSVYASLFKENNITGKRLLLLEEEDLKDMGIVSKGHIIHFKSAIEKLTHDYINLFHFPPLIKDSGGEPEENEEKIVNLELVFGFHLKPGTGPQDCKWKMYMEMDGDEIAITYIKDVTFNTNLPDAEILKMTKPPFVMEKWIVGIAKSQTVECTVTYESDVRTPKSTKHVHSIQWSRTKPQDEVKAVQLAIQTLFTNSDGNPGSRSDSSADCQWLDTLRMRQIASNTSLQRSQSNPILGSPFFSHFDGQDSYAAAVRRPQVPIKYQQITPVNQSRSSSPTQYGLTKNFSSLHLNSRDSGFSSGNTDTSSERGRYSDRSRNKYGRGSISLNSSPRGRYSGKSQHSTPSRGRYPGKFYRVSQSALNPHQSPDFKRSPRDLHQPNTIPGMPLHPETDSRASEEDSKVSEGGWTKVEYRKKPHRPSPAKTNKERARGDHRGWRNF

The inhibition is the drop in the measured response relative to a control, in per cent. By AUC(0-t) is commonly meant the area under the concentration-time curve up to a stated or last time point. In the case of `Cc1ccc(NC(=O)C2(C(=O)Nc3ccc(Nc4ncc(F)c(-c5cc(F)c6nc(C)n(C(C)C)c6c5)n4)cc3)CC2)cc1`, the inhibition result in [1], in [2], in [3] and in data set [4] was “Active” in each case. Further, the result in data set [5] and in data set [17] was Active. The same compound showed an area under the curve AUC(0-t) in data set [6] of 6000 ng·h/mL. Also, the inhibition was determined as 73% in [7]; 10% in data set [8]; 33% in data set [9]; 83% in data set [10]; 3% in [11]; 70% in [12]. Also, the inhibition was determined as 19% in data set [13], 0% in [14], 17% in [15] and 14% in [16].
As for `COc1cc2nccc(Oc3ccc(NC(=O)C4(C(=O)Nc5ccc(F)cc5)CC4)cc3)c2cc1OC` [CABOZANTINIB], the Activity result in data set [18] is listed as “Non-Toxic”. Moreover, the inhibition result in [19] was “Active”.
